Experimental data reported in ChEMBL document CHEMBL1926504, “Design, synthesis, and evaluation of novel small molecule inhibitors of the influenza virus protein NS1” (Bioorg Med Chem, 2012).
The source made the active and inactive calls. No cut-off for these calls is given here.

Legend:
Influenza A virus [1] = test: Antiviral activity against Influenza virus A/PR/8/34 infected in MDCK cells assessed as reduction in viral titer after 48 hrs by hemagglutinination assay; type: functional; conditions: for Activity: A/Puerto Rico/8/1934(H1N1)
Outline: (§1)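 MDCK monolayers grown to confluence in Iscove medium with 10% FBS and 2 mM L-glutamine. Infected with A/PR/8/34 at MOI 0.1 for 48 h in growth medium with 0.3% BSA, 0.22% bicarbonate and TPCK-trypsin. Compound or DMSO added at the start of infection and kept throughout. Supernatant titre measured by TCID50 on MDCK cells using hemagglutination (Reed–Muench).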

Influenza A virus [2] = test: Antiviral activity against Influenza virus A/PR/8/34 infected in MDCK cells assessed as reduction in viral titer at 50 uM after 48 hrs by hemagglutinination assay; type: functional, organism-based; conditions: A/Puerto Rico/8/1934(H1N1)
Outline: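 Confluent MDCK monolayers infected with A/PR/8/34 at MOI 0.1, with compound at 50 µM present for the entire 48 h. Viral titre in supernatants expressed as logTCID50, read by hemagglutination on MDCK cells (Reed–Muench). DMSO-treated infected cells served as control.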

Influenza A virus [3] = test: Antiviral activity against Influenza virus A/PR/8/34 infected in MDCK cells assessed as reduction in viral titer at 50 uM after 48 hrs by hemagglutinination assay relative to untreated control; type: functional, A/Puerto Rico/8/1934(H1N1)
Outline: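 MDCK monolayers infected with A/PR/8/34 at MOI 0.1 for 48 h, with 50 µM compound throughout. Supernatant logTCID50 determined by hemagglutination (Reed–Muench). Fold decrease obtained by subtracting each logTCID50 from the DMSO-control value and taking the inverse log.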

MDCK = test: Cytotoxicity against MDCK cells up to 100 uM after 48 hrs; type: cell-based, Canis lupus familiaris; conditions: dog
Influenza A virus [4] = test: Antiviral activity against Influenza virus A/PR/8/34 infected in MDCK cells assessed as log reduction in viral replication at 1 uM after 48 hrs by hemagglutinination assay relative to control; type: functional, A/Puerto Rico/8/1934(H1N1); outline: as §1

With `O=C(CCc1ccccc1O)NCc1ccccc1` the Activity (Influenza A virus [1]) was “Active”.

In the case of `O=C(N/N=C/c1ccc2c(c1)CCC2)c1ccccc1O`, the Activity (Influenza A virus [2]) is reported as “Active”, the “fold change (FC)” value (Influenza A virus [3]) is reported as 25 and the “log10 TCID50” value (Influenza A virus [1]) is reported as 7.1. The Activity (MDCK) was “Non-toxic”.

For `O=C(NCCCc1ccccc1)c1c(O)ccc2ccccc12`, the Activity (Influenza A virus [1]) was “Active”.

`O=C(N/N=C/c1ccc([N+](=O)[O-])cc1)c1ccccc1O` was tested, and the Activity (Influenza A virus [2]) was “Active”.

For `COc1ccc(N)c(C(=O)NCCCc2ccccc2)c1`, the Activity (Influenza A virus [1]) was “Active”.

With `O=C(NCCCc1ccccc1)c1ccc(O)cc1` the “fold change (FC)” value (Influenza A virus [3]) was 100 and the “log10 TCID50” value (Influenza A virus [1]) was 6.5.

`O=C(NCCCc1ccccc1)c1ccccc1Cl` was tested, and the Activity (Influenza A virus [1]) was “Active”.

`O=C(NCCCc1ccccc1)c1ccccc1I` was tested, and the Activity (Influenza A virus [1]) was “Active”.

`O=C(NCCCc1ccccc1)c1ccccc1` was tested, and the “fold change (FC)” value (Influenza A virus [3]) was 50 and the “log10 TCID50” value (Influenza A virus [1]) was 6.8.

`O=C(NCCCc1ccccc1)c1nccc2ccccc12` was tested, and the Activity (Influenza A virus [1]) was “Active”.

`O=C(NCCCc1ccccc1)c1ccccc1[N+](=O)[O-]` was tested, and the “fold change (FC)” value (Influenza A virus [3]) was 100 and the “log10 TCID50” value (Influenza A virus [1]) was 6.5.

For `COc1ccc(/C=N/NC(=O)c2ccccc2O)cc1`, the Activity (Influenza A virus [2]) was “Active”.

With `Nc1ccccc1C(=O)NCCOc1ccccc1` the Activity (Influenza A virus [1]) was “Active”.

In the case of `O=C(N/N=C/c1ccc(O)cc1)c1ccccc1O`, the Activity (Influenza A virus [2]) is reported as “Active”.

For `O=C(NCCCc1ccccc1)c1ccc2c(c1)OCO2`, the Activity (Influenza A virus [1]) was “Active”.

In the case of `O=C(NCCCc1ccccc1)c1cc2ccccc2cn1`, the Activity (Influenza A virus [1]) is reported as “Active”.

In the case of `COc1ccccc1C(=O)NCCCc1ccccc1`, the “fold change (FC)” value (Influenza A virus [3]) is reported as 500 and the “log10 TCID50” value (Influenza A virus [1]) is reported as 5.8.

With `Cc1ccccc1C(=O)NCCCc1ccccc1` the “fold change (FC)” value (Influenza A virus [3]) was 158 and the “log10 TCID50” value (Influenza A virus [1]) was 6.3.

For `O=C(CCc1ccccc1O)Nc1ccccc1`, the Activity (Influenza A virus [1]) was “Active”.

For `O=C(CCCc1ccccc1)Nc1ccccc1O`, the Activity (Influenza A virus [1]) was “Active”.

With `O=C(Cc1ccccc1O)NCCc1ccccc1` the Activity (Influenza A virus [1]) was “Active”.

For `O=C(NCCCc1ccccc1)c1ccccc1Br`, the Activity (Influenza A virus [1]) was “inactive”.

`O=C(N/N=C/c1ccc2ccccc2c1)c1ccccc1O` was tested, and the Activity (Influenza A virus [2]) was “Active”.

In the case of `O=C(NCCCc1ccccc1)c1ccccn1`, the Activity (Influenza A virus [1]) is reported as “Active”.

In the case of `O=C(NCCCc1ccccc1)c1ccccc1F`, the Activity (Influenza A virus [1]) is reported as “inactive”.

For `Nc1ccc([N+](=O)[O-])cc1C(=O)NCCCc1ccccc1`, the Activity (Influenza A virus [1]) was “Active”.

`Nc1ccc(C(=O)NCCCc2ccccc2)c(O)c1` was tested, and the Activity (Influenza A virus [1]) was “Active”.

For `O=C(NCCCc1ccccc1)c1ccc2ccccc2n1`, the Activity (Influenza A virus [1]) was “Active”.

`CN(CCCc1ccccc1)C(=O)c1ccccc1O` was tested, and the Activity (Influenza A virus [1]) was “Active”.

With `O=C(NCCc1ccccc1)c1ccccc1O` the “fold change (FC)” value (Influenza A virus [3]) was 25 and the “log10 TCID50” value (Influenza A virus [1]) was 7.1.

In the case of `O=C(NCCCCc1ccccc1)c1ccccc1O`, the Activity (Influenza A virus [2]) is reported as “Active”.

With `O=C(NCCCc1ccccc1)c1ccc2ccccc2c1O` the Activity (Influenza A virus [1]) was “Active”.

`Nc1ccccc1C(=O)NCCCc1ccccc1` was tested, and the FC (Influenza A virus [4]) was >2, the Activity (Influenza A virus [1]) was “Active” and the Activity (MDCK) was “Non-toxic”.

In the case of `Nc1ccc(Cl)cc1C(=O)NCCCc1ccccc1`, the Activity (Influenza A virus [1]) is reported as “Active”.

For `O=C(N/N=C/c1ccc(Cl)cc1)c1ccccc1O`, the Activity (Influenza A virus [2]) was “Active”.

For `N#Cc1ccccc1C(=O)NCCCc1ccccc1`, the Activity (Influenza A virus [1]) was “Active”.

For `O=C(NCCCc1ccccc1)c1cc2ccccc2cc1O`, the Activity (Influenza A virus [1]) was “Active”.

With `O=C(NCCOc1ccccc1)c1ccccc1O` the Activity (Influenza A virus [1]) was “Active”.

`O=C(NCCCc1ccccc1)c1cccc(O)c1` was tested, and the “fold change (FC)” value (Influenza A virus [3]) was 200 and the “log10 TCID50” value (Influenza A virus [1]) was 6.2.

`O=C(N/N=C/c1ccccc1)c1ccccc1O` was tested, and the Activity (Influenza A virus [2]) was “Active”.

In the case of `O=C(NCCCc1ccccc1)c1ccccc1O`, the “fold change (FC)” value (Influenza A virus [3]) is reported as 630, the “log10 TCID50” value (Influenza A virus [1]) is reported as 5.7 and the Activity (MDCK) is reported as “Non-toxic”.
